# Test results from ChEMBL document CHEMBL4715682, “Potent trifluoromethoxy, trifluoromethylsulfonyl, trifluoromethylthio and pentafluorosulfanyl containing (1,3,4-oxadiazol-2-yl)benzamides against drug-resistant Gram-positive bacteria” (RSC Med Chem, 2020).
# What was measured:
# Staphylococcus aureus [1] = assay: Bacteriostatic activity against methicillin-resistant Staphylococcus aureus ATCC 33592 assessed as reduction in bacterial growth incubated for 18 hrs by CLSI method; format: functional
# Caco-2 = assay: Cytotoxicity against human Caco2 cells assessed as reduction in cell viability at 128 ug/ml incubated for 2 hrs by MTS assay; format: cell-based; settings: caco-2, 2 h, dose 128 µg/ml
# [2] = tested on: Staphylococcus epidermidis; assay: Antibacterial activity against Staphylococcus epidermidis NRS101 assessed as inhibition of visible bacterial growth incubated for 18 to 20 hrs by CLSI method; format: functional; settings: time 18-20 hrs
# Method in brief: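 Broth microdilution per CLSI. Strains grown aerobically overnight on TSA at 37 °C, suspended to 0.5 McFarland, diluted in CAMHB to about 5×10^5 CFU/mL. Agents serially diluted across plate; aerobic incubation 37 °C for 18-20 h. MIC = lowest concentration completely preventing visible growth.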
# Staphylococcus aureus [3] = assay: Antibacterial activity against methicillin-resistant Staphylococcus aureus NRS 119 assessed as inhibition of visible bacterial growth incubated for 18 to 20 hrs by CLSI method; format: functional; settings: time 18-20 hrs
# Method in brief: (§1)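 CLSI broth microdilution. Strains grown aerobically overnight on tryptic soy agar at 37 °C, adjusted to 0.5 McFarland and diluted in cation-adjusted Mueller–Hinton broth to about 5×10^5 CFU/mL. Compounds and control drugs serially diluted across the plate. Incubated aerobically at 37 °C for 18-20 h. MIC is the lowest concentration with no visible growth.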
# Staphylococcus aureus [4] = assay: Antibacterial activity against methicillin-sensitive Staphylococcus aureus ATCC 6538 assessed as inhibition of visible bacterial growth incubated for 18 to 20 hrs by CLSI method; format: functional; settings: time 18-20 hrs; method in brief: as §1
# J774 = assay: Cytotoxicity against mouse J774 cells assessed as reduction in cell viability at 32 ug/ml incubated for 24 hrs by MTS assay; format: cell-based; settings: j774, 24 h, dose 32 µg/ml
# Staphylococcus aureus [5] = assay: Antibacterial activity against methicillin-resistant Staphylococcus aureus NRS123 assessed as inhibition of visible bacterial growth incubated for 18 to 20 hrs by CLSI method; format: functional; settings: time 18-20 hrs; method in brief: as §1
# Staphylococcus aureus [6] = assay: Antibacterial activity against methicillin-resistant Staphylococcus aureus NRS383 assessed as inhibition of visible bacterial growth incubated for 18 to 20 hrs by CLSI method; format: functional; settings: time 18-20 hrs; method in brief: as §1
# [7] = Hemolytic activity in human RBC at 128 ug/ml incubated for 60 mins relative to control; format: ADME, cell-based, Erythrocyte; settings: red blood cells (erythrocytes), dose 128 µg/ml, read-out: Activity
# Method in brief: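 Single-donor human erythrocytes as a 5% v/v suspension in PBS. Compounds serially diluted in PBS, in triplicate, and incubated with RBCs at 37 °C for 60 min. PBS served as the negative control and Triton-X as the positive control. Samples spun at 4,000 rpm for 5 min and supernatant absorbance read at 540 nm. Percent hemolysis = 100×(sample−negative)/(positive−negative).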
# Staphylococcus aureus [8] = assay: Antibacterial activity against methicillin-resistant Staphylococcus aureus ATCC 33592 assessed as reduction in bacterial count at 3 x MIC incubated upto 24 hrs by time kill analysis; format: functional; settings: time hrs <=24
# Method in brief: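 Time-kill assay. […] Samples taken at 0, 2, 4, 8, 12 and 24 h, serially diluted in PBS and plated on tryptic soy agar. Viable CFU/mL counted after 18-20 h at 37 °C.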
smiles,measurement,setting,value
O=C(Nc1nnc(-c2cccs2)o1)c1ccc(S(=O)(=O)C(F)(F)F)cc1,MBC,Staphylococcus aureus [1],> 128 µg/mL
same,Activity,Caco-2,Non-Toxic
same,MIC,[2],4 µg/mL
same,MIC,Staphylococcus aureus [3],8 µg/mL
same,MIC,Staphylococcus aureus [4],8 µg/mL
same,Activity,J774,Non-Toxic
same,MIC,Staphylococcus aureus [5],4 µg/mL
same,MIC,Staphylococcus aureus [6],8 µg/mL
same,"hemolysis at 1 h, 128 ug/ml",[7],37%
same,Activity,Staphylococcus aureus [8],1.04 log10CFU/ml
